In ChEMBL document CHEMBL5252518, “Correlation of in Situ Oxazolidine Formation with Highly Synergistic Cytotoxicity and DNA Cross-Linking in Cancer Cells from Combinations of Doxorubicin and Formaldehyde” (J Med Chem, 2016):
The source made the active and inactive calls. No cut-off for these calls is given here.

Columns and labels:
[1] = tested on: NCI/ADR-RES; experiment: Cytotoxicity against doxorubicin-resistant human NCI/ADR-RES cells assessed as inhibition of cell growth incubated for 3 hrs by crystal violet staining assay; format: functional, cell-based
[2] = Half life of compound; format: physicochemical
[3] = Prodrug conversion in pig liver assessed as esterase-mediated Doxazolidine formation by measuring its half life at 1 uM by HPLC analysis; format: ADME, tissue-based, Sus scrofa
[4] = tested on: NCI/ADR-RES; experiment: Cytotoxicity against doxorubicin-resistant human NCI/ADR-RES cells assessed as fold change in IC50 incubated for 3 hrs in presence of pig liver esterase by crystal violet staining assay; format: functional
[5] = tested on: NCI/ADR-RES; experiment: Cytotoxicity against doxorubicin-resistant human NCI/ADR-RES cells assessed as inhibition of cell growth incubated for 3 hrs in presence of pig liver esterase by crystal violet staining assay; format: functional, cell-based
[6] = tested on: NCI/ADR-RES; experiment: Cytotoxicity against doxorubicin-resistant human NCI/ADR-RES cells assessed as fold change in IC50 incubated for 3 hrs in presence of pig liver esterase by crystal violet staining assay relative to Doxsaliform; format: functional
[7] = tested on: DNA; experiment: Induction of DNA (unknown origin) expressed in Escherichia coli DH5alpha interstrand cross-linking assessed as inhibition of NotI-induced DNA digestion at 1.5 to 8 uM incubated for 30 mins by agarose gel electrophoresis based restriction endonuclease digestion assay; format: functional; conditions: dose 1.5-8 µM
[8] = tested on: MIA PaCa-2; experiment: Cytotoxicity against doxorubicin-sensitive human MIA PaCa-2 cells assessed as inhibition of cell growth incubated for 90 mins by crystal violet staining assay; format: functional, cell-based; conditions: MIA PaCa-2, 1.5 h
[9] = Genotoxicity in doxorubicin-resistant human NCI/ADR-RES cells assessed as increase in tail DNA density at 250 uM incubated for 90 mins by comet assay; format: toxicity, cell-based; conditions: 1.5 h
Outline: (§1)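 Alkaline single-cell gel electrophoresis (comet) assay. A bulk population of cells was trypsinized, then split into treatment groups and treated in suspension for 90 min. After the drug was removed, cells were promptly embedded in agarose, lysed and electrophoresed under alkaline conditions. Gels were then stained, and the stain density in the comet tail was scored as DNA strand-break content.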

[10] = tested on: DNA; experiment: Induction of DNA (unknown origin) expressed in Escherichia coli DH5alpha interstrand cross-linking assessed as inhibition of NdeI-induced DNA digestion at 1.5 to 8 uM incubated for 30 mins by agarose gel electrophoresis based restriction endonuclease digestion assay; format: functional; conditions: dose 1.5-8 µM
[11] = Genotoxicity in doxorubicin-sensitive human MIA PaCa-2 cells assessed as increase in tail DNA density at 250 uM incubated for 90 mins by comet assay; format: toxicity, cell-based; conditions: mia paca-2, 1.5 h; outline: as §1
[12] = Genotoxicity in doxorubicin-resistant human NCI/ADR-RES cells assessed as increase in tail DNA density at 10 uM incubated for 90 mins by comet assay; format: toxicity, cell-based; conditions: 1.5 h; outline: as §1
[13] = tested on: MIA PaCa-2; experiment: Cytotoxicity against doxorubicin-sensitive human MIA PaCa-2 cells assessed as inhibition of cell growth incubated for 30 mins by crystal violet staining assay; conditions: MIA PaCa-2, 0.5 h
[14] = tested on: DNA; experiment: Induction of DNA interstrand cross-linking in hydrogen peroxide induced human NCI/ADR-RES cells assessed as decrease in comet tail density at 10 uM incubated for 90 mins by comet assay; format: functional, cell-based
[15] = tested on: NCI/ADR-RES; experiment: Cytotoxicity against doxorubicin-resistant human NCI/ADR-RES cells assessed as inhibition of cell growth incubated for 90 mins by crystal violet staining assay; format: functional, cell-based; conditions: 1.5 h
[16] = Genotoxicity in doxorubicin-sensitive human MIA PaCa-2 cells assessed as increase in tail DNA density at 10 uM incubated for 90 mins by comet assay; format: toxicity, cell-based; conditions: mia paca-2, 1.5 h; outline: as §1
[17] = tested on: NCI/ADR-RES; experiment: Synergistic cytotoxicity against doxorubicin-resistant human NCI/ADR-RES cells assessed as combination index incubated for 90 mins in presence of formaldehyde by crystal violet staining assay; conditions: 1.5 h
[18] = tested on: MIA PaCa-2; experiment: Synergistic cytotoxicity against doxorubicin-sensitive human MIA PaCa-2 cells assessed as cell survival incubated for 90 mins in presence of formaldehyde by crystal violet staining assay; format: functional; conditions: 1.5 h
[19] = Genotoxicity in doxorubicin-sensitive human MIA PaCa-2 cells assessed as increase in DNA damage at 100 uM incubated for 90 mins by comet assay; format: toxicity, cell-based; conditions: mia paca-2, 1.5 h
Outline: (§2)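 Cells were trypsinized as one bulk population, split into treatment groups and drug-treated in suspension for 90 min. They were then promptly embedded in agarose, lysed and electrophoresed under alkaline conditions (alkaline single-cell gel electrophoresis). After staining, DNA strand breaks were scored as comet tail stain density.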

[20] = tested on: NCI/ADR-RES; experiment: Induction of DNA damage in hydrogen peroxide induced human NCI/ADR-RES cells assessed as increase in comet tail density at 100 uM incubated for 90 mins by comet assay; format: functional, cell-based
[21] = tested on: NCI/ADR-RES; experiment: Synergistic cytotoxicity against doxorubicin-resistant human NCI/ADR-RES cells assessed as fold change in IC50 incubated for 90 mins in presence of formaldehyde low concentration by crystal violet staining assay; conditions: 1.5 h
[22] = tested on: NCI/ADR-RES; experiment: Synergistic cytotoxicity against doxorubicin-resistant human NCI/ADR-RES cells assessed as fold change in IC50 incubated for 90 mins in presence of formaldehyde by crystal violet staining assay; conditions: 1.5 h
[23] = tested on: NCI/ADR-RES; experiment: Cytotoxicity against doxorubicin-resistant human NCI/ADR-RES cells assessed as inhibition of cell growth incubated for 30 mins by crystal violet staining assay; format: functional, cell-based; conditions: 0.5 h
[24] = tested on: MIA PaCa-2; experiment: Synergistic cytotoxicity against doxorubicin-sensitive human MIA PaCa-2 cells assessed as combination index incubated for 90 mins in presence of formaldehyde by crystal violet staining assay; format: functional; conditions: 1.5 h
[25] = tested on: NCI/ADR-RES; experiment: Synergistic cytotoxicity against doxorubicin-resistant human NCI/ADR-RES cells assessed as fold change in IC50 incubated for 30 mins in presence of formaldehyde by crystal violet staining assay; conditions: 0.5 h
[26] = tested on: MIA PaCa-2; experiment: Synergistic cytotoxicity against doxorubicin-sensitive human MIA PaCa-2 cells assessed as fold change in IC50 incubated for 90 mins in presence of formaldehyde by crystal violet staining assay; format: functional; conditions: 1.5 h
[27] = Genotoxicity in doxorubicin-resistant human NCI/ADR-RES cells assessed as increase in DNA damage at 100 uM incubated for 90 mins by comet assay; format: toxicity, cell-based; conditions: 1.5 h; outline: as §2
[28] = tested on: MIA PaCa-2; experiment: Synergistic cytotoxicity against doxorubicin-sensitive human MIA PaCa-2 cells assessed as inhibition of cell growth incubated for 90 mins in presence of formaldehyde by crystal violet staining assay; format: functional, cell-based; conditions: MIA PaCa-2, 1.5 h
[29] = tested on: MIA PaCa-2; experiment: Synergistic cytotoxicity against doxorubicin-sensitive human MIA PaCa-2 cells assessed as inhibition of cell growth incubated for 90 mins in presence of epirubicin by crystal violet staining assay; conditions: MIA PaCa-2, 1.5 h

Row | Structure (SMILES) | IC50 [1] [nM] | Activity [7] | IC50 ([8]; read-out: IC50) [nM] | IC50 ([8]; read-out: pIC50 (converted)) [nM] | Activity [10] | IC50 [13] [nM] | IC50 ([15]; read-out: IC50) [nM] | IC50 ([15]; read-out: pIC50 (converted)) [nM] | Activity [19] | Activity [20] | IC50 [23] [nM] | Activity [27] | also measured
1 | COc1cccc2c1C(=O)c1c(O)c3c(c(O)c1C2=O)C[C@@](O)(C(=O)CO)C[C@@H]3O[C@H]1C[C@H](NCNC(=O)c2ccccc2O)[C@H](O)[C@H](C)O1 | 800000 |  |  |  |  |  |  |  |  |  |  |  | half-life [2]: 57 min
2 | CCCCCOC(=O)Nc1ccc(COC(=O)N2CO[C@@H]3[C@H](C)O[C@@H](O[C@H]4C[C@](O)(C(=O)CO)Cc5c(O)c6c(c(O)c54)C(=O)c4c(OC)cccc4C6=O)C[C@@H]32)cc1 | 2000 |  |  |  |  |  |  |  |  |  |  |  | t1/2 [3]: 24 min; fold change (FC) [4]: 30; IC50 [5]: 3 nM; fold change (FC) [6]: 25
3 | COc1cccc2c1C(=O)c1c(O)c3c(c(O)c1C2=O)C[C@@](O)(C(=O)CO)C[C@@H]3O[C@H]1C[C@@H]2NCO[C@@H]2[C@H](C)O1 [DOXAZOLIDINE] |  | Active | 22 | 20 | Active | 51000 | 48 | 50.1 |  |  |  |  | Activity [9]: Non-Toxic; Activity [11]: Non-Toxic; Activity [12]: Non-Toxic; Activity [14]: Active; Activity [16]: Non-Toxic
4 | COc1cccc2c1C(=O)c1c(O)c3c(c(O)c1C2=O)C[C@@](O)(C(=O)CO)C[C@@H]3O[C@H]1C[C@H](N)[C@H](O)[C@H](C)O1 [DOXORUBICIN] |  | Active | 66000 | 63100 | Active | 4000 | 620 | 617 | Toxic | Active | 220000 | Toxic | CI [17]: 0.02; Activity [18]: 75%; fold change (FC) [21]: 2.5; fold change (FC) [22]: 55; CI [24]: 0.4; fold change (FC) [25]: 9; fold change (FC) [26]: 3.5
5 | COc1cccc2c1C(=O)c1c(O)c3c(c(O)c1C2=O)C[C@@](O)(C(=O)CO)C[C@@H]3O[C@H]1C[C@H](N)[C@@H](O)[C@H](C)O1 [EPIRUBICIN] |  |  | > 100000 |  |  |  | 630 | 631 | Toxic | Active |  | Toxic | IC50 [28]: 500 nM
6 | C=O [FORMALDEHYDE] |  |  | 610000 | 631000 |  |  | 530000 | 501000 |  |  | 600000 |  | IC50 [29]: 500 nM
